The text below walks through data of ChEMBL document CHEMBL1152686, “Development and characterization of lysine based tripeptide analogues as inhibitors of Sir2 activity” (Bioorg Med Chem, 2009).

Assay [1] concerns Plasmodium falciparum. Briefly: Inhibition of His-tagged Plasmodium falciparum Sir2 expressed in Escherichia coli at t500 uM preincubated 5 min before substrate assay mixture addition by FRET assay. The method in brief: (§1)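 Recombinant C-terminal His-tagged PfSir2 from E. coli BL21(DE3), Ni-NTA purified. Enzyme preincubated with inhibitor 5 min, then added to mix of 5 mM Tris-HCl pH 8.0, trichostatin A and trypsin with acetyl-lysine EDANS–DABCYL peptide. Deacetylation allows trypsin cleavage and a rise in fluorescence. Read at 37 °C on a spectrofluorimeter.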

Assay [2] is described as follows: Noncompetitive inhibition of His-tagged Plasmodium falciparum Sir2 expressed in Escherichia coli measured by secondary plot of slope versus inhibitor concentration in presence of saturating NAD+ levels by FRET assay. The method in brief:
(§2)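 His-tagged PfSir2 from E. coli, coupled FRET assay (acetyl-lysine EDANS–DABCYL peptide, trypsin cleavage after deacetylation), 37 °C. Initial velocities measured with one substrate varied, the other fixed at saturating level, at several fixed inhibitor levels. Parameters from non-linear regression. Lineweaver–Burk plots, plus secondary slope and intercept plots versus [I], fit linearly or by second-order polynomial. Two independently purified enzyme batches.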

The target of assay [3] is T1, NAD-dependent protein deacetylase sirtuin-1 (Homo sapiens) (UniProt Q96EB6).
T1 sequence (whole entry): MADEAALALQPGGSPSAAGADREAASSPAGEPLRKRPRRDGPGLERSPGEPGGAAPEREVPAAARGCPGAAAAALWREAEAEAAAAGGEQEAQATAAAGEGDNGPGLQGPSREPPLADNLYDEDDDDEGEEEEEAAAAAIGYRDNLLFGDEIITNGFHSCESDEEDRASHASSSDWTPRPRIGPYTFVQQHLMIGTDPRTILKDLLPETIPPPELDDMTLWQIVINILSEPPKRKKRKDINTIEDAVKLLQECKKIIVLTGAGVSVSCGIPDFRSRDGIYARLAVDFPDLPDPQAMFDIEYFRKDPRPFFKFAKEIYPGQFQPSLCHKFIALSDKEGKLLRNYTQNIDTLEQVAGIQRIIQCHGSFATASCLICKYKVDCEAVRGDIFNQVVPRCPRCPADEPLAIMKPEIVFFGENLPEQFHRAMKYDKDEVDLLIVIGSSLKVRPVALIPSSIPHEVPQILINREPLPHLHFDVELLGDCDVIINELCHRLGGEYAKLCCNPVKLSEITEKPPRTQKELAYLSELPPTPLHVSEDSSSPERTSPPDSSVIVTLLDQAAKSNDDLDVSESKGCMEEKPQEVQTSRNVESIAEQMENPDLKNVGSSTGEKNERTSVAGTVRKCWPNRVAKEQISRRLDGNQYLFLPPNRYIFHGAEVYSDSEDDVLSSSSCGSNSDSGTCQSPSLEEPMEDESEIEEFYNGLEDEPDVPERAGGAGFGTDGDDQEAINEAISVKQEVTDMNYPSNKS
Briefly: Inhibition of human Sirt1.

A short description of assay [4]: Competitive inhibition of His-tagged Plasmodium falciparum Sir2 expressed in Escherichia coli measured by secondary plot of slope versus inhibitor concentration in presence of saturating acetylated peptide levels by FRET assay. The method in brief: as §2
Assay [5] in a line: Competitive inhibition of His-tagged Plasmodium falciparum Sir2 expressed in Escherichia coli measured by primary plot of enzyme kinetics in presence of saturating acetylated peptide levels by FRET assay. The method, boiled down: as §2
The nature of assay [6]: Noncompetitive inhibition of His-tagged Plasmodium falciparum Sir2 expressed in Escherichia coli measured by secondary plot of intercept versus inhibitor concentration in presence of saturating NAD+ levels by FRET assay. The method in brief: as §2
Assay [7] in a line: Noncompetitive inhibition of His-tagged Plasmodium falciparum Sir2 expressed in Escherichia coli measured by primary plot of enzyme kinetics in presence of saturating NAD+ levels by FRET assay. The method, boiled down: as §2
The nature of assay [8]: Inhibition of His-tagged Plasmodium falciparum Sir2 expressed in Escherichia coli preincubated 5 min before substrate assay mixture addition by FRET assay. The method, boiled down: as §1
Assay [9] relates to Plasmodium falciparum. Briefly: Antiplasmodial activity against Plasmodium falciparum 3D7 infected in human O+ erythrocytes assessed as inhibition of parasite growth in intraerythrocytic stage after 24 hrs by [3H]hypoxanthine incorporation assay. In kind it is functional, organism-based. The method in brief: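 P. falciparum 3D7 grown in human O+ erythrocytes at 5% hematocrit, RPMI 1640 with 10% human serum. Compound in DMSO, twofold serial dilutions from 400 to 0.2 µM. Wells at 2% parasitemia and 2% hematocrit, 37 °C in candle jar. After 24 h, 1.0 µCi [3H]hypoxanthine added per well for another 12 h. Filter-harvested counts; IC50 by interpolation from log plot. Done twice in duplicate.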

pIC50, pKi: −log10 of the molar value. Calls of active or inactive are those of the source. No cut-off for these calls is given here.

The pKi is the negative decadic logarithm of the Ki, by convention in mol/L. The pIC50 is the negative decadic logarithm of the IC50, by convention in mol/L.

For the compound `CC(=O)O[C@H]1C[C@H](n2cc(C)c(=O)[nH]c2=O)O[C@@H]1Cn1cc(COC(=O)NCCCC[C@H](NC(=O)OC(C)(C)C)C(=O)OCc2ccccc2)nn1`, the inhibition entry in the assay on Plasmodium falciparum [1] is “inactive”.
Same read-out and setting: then `C#CCOC(=O)NCCCC[C@H](NC(=O)OC(C)(C)C)C(=O)N[C@H](C(=O)OC)C(C)C`, with “inactive”; and `C#CCOC(=O)NCCCC[C@H](NC(=O)OC(C)(C)C)C(=O)O`, with “inactive”.
Take `COC(=O)[C@@H](NC(=O)[C@H](CCCCNC(=O)OCc1cn(C[C@H]2O[C@@H](n3cc(C)c(=O)[nH]c3=O)C[C@@H]2OC(C)=O)nn1)NC(=O)[C@H](Cc1ccccc1)NC(=O)OC(C)(C)C)C(C)C`: the pKi in [2] is 3.94; in assay [4], 4.19; in [5] it was 4.22; in [6], 3.95; in assay [7], 3.91. Further, the “inhibition (qualitative call)” value in [3] is “Active”. Also, the pIC50 in assay [8] was 4.48.
Consider `COC(=O)[C@@H](NC(=O)[C@H](CCCCNC(=O)OCc1cn([C@@H]2O[C@H](COC(C)=O)[C@H](OC(C)=O)[C@H](OC(C)=O)[C@H]2OC(C)=O)nn1)NC(=O)[C@H](Cc1ccccc1)NC(=O)OC(C)(C)C)C(C)C`, for which the pKi in [2] is 3.76; in assay [4] it was 4.10; in assay [5], 4.07; in assay [6], 3.71; in assay [7], 3.81. The “inhibition (qualitative call)” value in assay [3] was “Active”. In assay [8], the pIC50 is 3.82.
As to `COC(=O)[C@@H](NC(=O)[C@H](CCCCNC(=O)OCc1cn([C@@H]2O[C@H]([C@@H]3COC(C)(C)O3)[C@@H]3OC(C)(C)O[C@@H]32)nn1)NC(=O)[C@H](Cc1ccccc1)NC(=O)OC(C)(C)C)C(C)C`, the pKi is 4.05 in assay [2]; 4.21 in assay [4]; 4.24 in assay [5]; 3.90 in assay [6]; 3.91 in assay [7]. In assay [3], the “inhibition (qualitative call)” value was “Active”. Besides, the pIC50 in [8] is 4.47.
For `COC(=O)[C@@H](NC(=O)[C@H](CCCCNC(=O)OCc1cn(C[C@H]2O[C@H](OC)[C@H](OC(C)=O)[C@@H](OC(C)=O)[C@@H]2OC(C)=O)nn1)NC(=O)[C@H](Cc1ccccc1)NC(=O)OC(C)(C)C)C(C)C`, the pIC50 was 5.01 in the assay with Plasmodium falciparum [9] and 4.64 in [8]. The pKi in assay [2] is 4.05; in assay [4], 4.22; in assay [5] it was 4.22; in assay [6], 3.92; in assay [7], 3.87. In addition, the “inhibition (qualitative call)” value in assay [3] was “Active”.
